Measured values taken from ChEMBL document CHEMBL1124568, “2,4-Diamino-5-benzylpyrimidines as antibacterial agents. 13. Some alkenyl derivatives with high in vitro activity against anaerobic organisms” (J Med Chem, 1989).
pIC50: −log10 of the molar value. ≈ marks a conversion by molar mass, not a printed value.

Legend:
Dihydrofolate reductase [1] = biological target: T1, Dihydrofolate reductase (Rattus norvegicus, UniProt Q920D2); test: In vitro inhibition of rat liver dihydrofolate reductase.; details: read-out: I50
T1 sequence (Q920D2 whole entry): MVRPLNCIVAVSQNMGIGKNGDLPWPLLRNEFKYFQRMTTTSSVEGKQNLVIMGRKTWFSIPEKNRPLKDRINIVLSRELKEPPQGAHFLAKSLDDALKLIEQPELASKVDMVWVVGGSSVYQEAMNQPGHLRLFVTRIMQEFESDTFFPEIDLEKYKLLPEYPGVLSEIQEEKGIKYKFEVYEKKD

Escherichia coli [2] = test: Antibacterial (Escherichia coli) activity compared to trimethoprim.; type: functional
Outline: (§1)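 Each MIC is divided by the MIC of trimethoprim run alongside. Serial dilutions were normally 0.1, 0.3, 1, 3, 10, etc., and occasionally 1, 5 and 10. For E. coli the value is the average over six strains.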

Klebsiella pneumoniae [3] = test: Antibacterial (Klebsiella pneumoniae CN3632) activity compared to trimethoprim.; type: functional; outline: as §1
[4] = tested on: Mycolicibacterium smegmatis; test: Antibacterial (Mycobacterium smegmatis S3254) activity compared to trimethoprim.; type: functional; outline: as §1
Pasteurella multocida = test: Antibacterial (Pasteurella multocides ATCC 6587) activity compared to trimethoprim.; type: functional; outline: as §1
Proteus vulgaris [5] = test: Antibacterial (Proteus vulgaris CN329) activity compared to trimethoprim.; type: functional; outline: as §1
[6] = Antibacterial (Salmonella typhi CN512) activity compared to trimethoprim.; type: functional, salmonella typhosa
Shigella flexneri = test: Antibacterial (Shigella flexneri CN6007) activity compared to trimethoprim.; type: functional; outline: as §1
Serratia marcescens = test: Antibacterial (Serratia marcescens CN2398) activity compared to trimethoprim.; type: functional; outline: as §1
Streptococcus pyogenes [7] = test: Antibacterial ([…] CN10) activity compared to trimethoprim.; type: functional; outline: as §1
Staphylococcus aureus [8] = test: Antibacterial (Staphylococcus aureus CN491) activity compared to trimethoprim.; type: functional; outline: as §1
Klebsiella aerogenes [9] = test: Antibacterial (Enterobacter aerogenes 2201/86) activity compared to trimethoprim.; type: functional; outline: as §1
Klebsiella aerogenes [10] = test: Ratio of antibacterial (Enterobacter aerogenes, 2201/86) activities of compound and trimethoprim; type: functional; outline: as §1
Klebsiella pneumoniae [11] = test: Ratio of antibacterial (Klebsiella pneumoniae CN3632) activities of compound and trimethoprim; type: functional; outline: as §1
Proteus vulgaris [12] = test: Ratio of antibacterial (Proteus vulgaris CN329) activities of compound and trimethoprim; type: functional; outline: as §1
Shigella dysenteriae = test: Ratio of antibacterial (Shigella dysentariae CN513) activities of compound and trimethoprim; type: functional
Staphylococcus aureus [13] = test: Ratio of antibacterial (Staphylococcus aureus CN491) activities of compound and trimethoprim; type: functional; outline: as §1
Salmonella = test: Ratio of antibacterial (Salmonella typhi CN512) activities of compound and trimethoprim; type: functional, salmonella typhosa
Escherichia coli [14] = test: Ratio of antibacterial (Escherichia coli CN314) activities of compound and trimethoprim; type: functional
Dihydrofolate reductase [15] = biological target: T2, Dihydrofolate reductase (Escherichia coli, UniProt P0ABQ4); test: In vitro inhibition of dihydrofolate reductase of Escherichia coli; details: read-out: I50
T2 sequence (P0ABQ4 whole entry): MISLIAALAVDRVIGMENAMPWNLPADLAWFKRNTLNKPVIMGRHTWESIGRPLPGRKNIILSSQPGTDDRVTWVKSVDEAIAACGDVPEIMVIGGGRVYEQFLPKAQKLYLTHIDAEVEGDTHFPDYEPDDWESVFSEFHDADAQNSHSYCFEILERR
Outline: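 The E. coli DHFR assay contained 1 nM enzyme, with the lower limit for I50 arbitrarily set at 2 nM. I50 was estimated from plots of % inhibition of steady-state velocity vs log inhibitor concentration.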

Streptococcus pyogenes [16] = test: Ratio of antibacterial (Streptococcus pyogenes CN10) activities of compound and trimethoprim
[17] = Half-life in dogs Plasma; type: ADME, organism-based, Canis lupus familiaris; details: dog
Outline: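 Two fasted (18 h) male beagles received 5 mg/kg […] (free base), co-dosed with 5 mg/kg trimethoprim in propylene glycol. Jugular plasma was sampled from 0.17 to 24 h. Drug was extracted, separated by TLC and read by fluorescence densitometry. t1/2 came from least-squares linear regression of the postabsorption segment of the plasma curve.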

Phocaeicola vulgatus = test: Ratio of antibacterial (Bacteroides vulgatus) activities compared to that of trimethoprim and metronidazole; type: functional
[18] = tested on: Bacteroides thetaiotaomicron; test: Ratio of antibacterial (Bacteroides thetaiotaomicron) activities compared to that of trimethoprim and metronidazole; type: functional
Clostridioides difficile = test: Ratio of antibacterial (Clostridium difficile) activities compared to that of trimethoprim and metronidazole; type: functional
Clostridium perfringens = test: Ratio of antibacterial (Clostridium perfringens) activities compared to that of trimethoprim and metronidazole; type: functional
Fusobacterium nucleatum = test: Ratio of antibacterial (Fusobacterium nucleatum) activities compared to that of trimethoprim and metronidazole; type: functional

| SMILES | pIC50 (Dihydrofolate reductase [1]) | MIC (Escherichia coli [2]) | MIC (Klebsiella pneumoniae [3]) | MIC [4] | MIC (Pasteurella multocida) | MIC (Proteus vulgaris [5]) | MIC [6] | MIC (Shigella flexneri) | MIC (Serratia marcescens) | MIC (Streptococcus pyogenes [7]) | MIC (Staphylococcus aureus [8]) | MIC (Klebsiella aerogenes [9]) | MIC (Phocaeicola vulgatus) | MIC [18] | MIC (Clostridioides difficile) | MIC (Clostridium perfringens) | MIC (Fusobacterium nucleatum) | also measured |
| --- | --- | --- | --- | --- | --- | --- | --- | --- | --- | --- | --- | --- | --- | --- | --- | --- | --- | --- |
| C=CCOc1ccc(Cc2cnc(N)nc2N)cc1 | 3.49 | 72 µg/mL (≈ 281 µM) | 100 µg/mL (≈ 390 µM) | 50 µg/mL (≈ 195 µM) | 100 µg/mL (≈ 390 µM) | > 100 µg/mL | 100 µg/mL (≈ 390 µM) | 100 µg/mL (≈ 390 µM) | > 20 µg/mL | 10 µg/mL (≈ 39 µM) | 100 µg/mL (≈ 390 µM) | 10 µg/mL (≈ 39 µM) | – | – | – | – | – | – |
| CCOc1cc(Cc2cnc(N)nc2N)cc2c1OCO2 | 4.43 | – | – | – | – | – | – | – | – | – | – | – | – | – | – | – | – | MIC (Klebsiella aerogenes [10]): 10 µg/mL; MIC (Klebsiella pneumoniae [11]): 30 µg/mL; MIC (Proteus vulgaris [12]): 10 µg/mL; MIC (Shigella dysenteriae): 10 µg/mL; MIC (Staphylococcus aureus [13]): 10 µg/mL; MIC (Salmonella): 30 µg/mL; MIC (Escherichia coli [14]): 30 µg/mL; pIC50 (Dihydrofolate reductase [15]): 7.39; MIC (Streptococcus pyogenes [16]): 1 µg/mL |
| C=CCc1cc(Cc2cnc(N)nc2N)cc(OC)c1O | 4.83 | 1 µg/mL (≈ 3.49 µM) | 0.3 µg/mL (≈ 1.05 µM) | 3 µg/mL (≈ 10.5 µM) | 1 µg/mL (≈ 3.49 µM) | 3 µg/mL (≈ 10.5 µM) | 3 µg/mL (≈ 10.5 µM) | 1 µg/mL (≈ 3.49 µM) | 3 µg/mL (≈ 10.5 µM) | 1 µg/mL (≈ 3.49 µM) | 0.3 µg/mL (≈ 1.05 µM) | 1 µg/mL (≈ 3.49 µM) | 1.6 µg/mL | 1.6 µg/mL | > 25 µg/mL | > 25 µg/mL | 0.2 µg/mL | half-life [17]: 42 min |
| C=CCc1cc(Cc2cnc(N)nc2N)cc(CC=C)c1O | 5.02 | 21 µg/mL (≈ 70.9 µM) | 20 µg/mL (≈ 67.5 µM) | 5 µg/mL (≈ 16.9 µM) | 100 µg/mL (≈ 337 µM) | 50 µg/mL (≈ 169 µM) | 10 µg/mL (≈ 33.7 µM) | 50 µg/mL (≈ 169 µM) | > 10 µg/mL | 1 µg/mL (≈ 3.37 µM) | 1 µg/mL (≈ 3.37 µM) | 20 µg/mL (≈ 67.5 µM) | 0.8 µg/mL | 0.4 µg/mL | > 25 µg/mL | > 25 µg/mL | 0.8 µg/mL | – |
| C=CCOc1cc(Cc2cnc(N)nc2N)cc(OC)c1OC | 3.82 | – | 10 µg/mL (≈ 31.6 µM) | 3 µg/mL (≈ 9.48 µM) | 10 µg/mL (≈ 31.6 µM) | 10 µg/mL (≈ 31.6 µM) | 10 µg/mL (≈ 31.6 µM) | 10 µg/mL (≈ 31.6 µM) | 3 µg/mL (≈ 9.48 µM) | 0.3 µg/mL (≈ 0.948 µM) | 0.3 µg/mL (≈ 0.948 µM) | 10 µg/mL (≈ 31.6 µM) | 6.2 µg/mL | 12.5 µg/mL | > 25 µg/mL | > 25 µg/mL | 0.8 µg/mL | – |
| C=CCc1cc(Cc2cnc(N)nc2N)ccc1O | 4.02 | 16 µg/mL (≈ 62.4 µM) | 20 µg/mL (≈ 78 µM) | 5 µg/mL (≈ 19.5 µM) | 10 µg/mL (≈ 39 µM) | 50 µg/mL (≈ 195 µM) | 100 µg/mL (≈ 390 µM) | 10 µg/mL (≈ 39 µM) | 20 µg/mL (≈ 78 µM) | 2 µg/mL (≈ 7.8 µM) | 10 µg/mL (≈ 39 µM) | 10 µg/mL (≈ 39 µM) | – | – | 25 µg/mL | > 25 µg/mL | 0.8 µg/mL | – |
| CCCOc1cc(Cc2cnc(N)nc2N)cc(OC)c1OC | 4.02 | 6 µg/mL (≈ 18.8 µM) | 10 µg/mL (≈ 31.4 µM) | 3 µg/mL (≈ 9.42 µM) | 3 µg/mL (≈ 9.42 µM) | 3 µg/mL (≈ 9.42 µM) | 10 µg/mL (≈ 31.4 µM) | 10 µg/mL (≈ 31.4 µM) | 3 µg/mL (≈ 9.42 µM) | 0.3 µg/mL (≈ 0.942 µM) | 0.3 µg/mL (≈ 0.942 µM) | 3 µg/mL (≈ 9.42 µM) | – | – | – | – | – | – |
| C/C=C/c1cc(Cc2cnc(N)nc2N)cc(CCC)c1OC | 4.62 | 26 µg/mL (≈ 83.2 µM) | 100 µg/mL (≈ 320 µM) | 2 µg/mL (≈ 6.4 µM) | 20 µg/mL (≈ 64 µM) | > 100 µg/mL | 20 µg/mL (≈ 64 µM) | 100 µg/mL (≈ 320 µM) | > 5 µg/mL | 0.1 µg/mL (≈ 0.32 µM) | 1 µg/mL (≈ 3.2 µM) | 100 µg/mL (≈ 320 µM) | 0.4 µg/mL | 0.4 µg/mL | 12.5 µg/mL | 12.5 µg/mL | 0.8 µg/mL | – |
| C=CCOc1ccc(Cc2cnc(N)nc2N)cc1CC=C | 4.96 | 72 µg/mL (≈ 243 µM) | > 100 µg/mL | > 100 µg/mL | 500 µg/mL (≈ 1690 µM) | > 50 µg/mL | 1000 µg/mL (≈ 3370 µM) | 500 µg/mL (≈ 1690 µM) | > 10 µg/mL | 2 µg/mL (≈ 6.75 µM) | 10 µg/mL (≈ 33.7 µM) | > 100 µg/mL | – | – | > 25 µg/mL | > 25 µg/mL | 0.8 µg/mL | – |
